The record followed here is ChEMBL document CHEMBL4396895, “Identification and Optimization of Novel Cathepsin C Inhibitors Derived from EGFR Inhibitors” (J Med Chem, 2019).

The structures appear in SMILES notation. The source made the active and inactive calls. The calls are words filed in the database; no cut-off is given here. A value given as a limit tells only on which side of the number the result lay.

The target in one data set is Cathepsin S (Homo sapiens, UniProt P25774). As to the kind of experiment: Inhibition of recombinant human C-terminal polyhistidine-tagged cathepsin S (Met1 to Ile331 residues) expressed in HEK293 cells using MCA-Arg-Pro-Lys-Pro-Val-Glu-NVAL-Trp-Arg-Lys(DNP)-NH2 as substrate preincubated for 30 mins followed by substrate addition and measured after 30 mins. Put shortly: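 Recombinant human cathepsin was preincubated with compound for 30 min at RT, then reacted with substrate for 30 min. CatB and CatL were read with Z-Leu-Arg-AMC (Ex 380/Em 460 nm). CatS was read with MCA-Arg-Pro-Lys-Pro-Val-Glu-Nva-Trp-Arg-Lys(DNP)-NH2 (Ex 320/Em 405 nm). E-64 served as inhibitor control.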
Cathepsin S, sequence (P25774 whole entry): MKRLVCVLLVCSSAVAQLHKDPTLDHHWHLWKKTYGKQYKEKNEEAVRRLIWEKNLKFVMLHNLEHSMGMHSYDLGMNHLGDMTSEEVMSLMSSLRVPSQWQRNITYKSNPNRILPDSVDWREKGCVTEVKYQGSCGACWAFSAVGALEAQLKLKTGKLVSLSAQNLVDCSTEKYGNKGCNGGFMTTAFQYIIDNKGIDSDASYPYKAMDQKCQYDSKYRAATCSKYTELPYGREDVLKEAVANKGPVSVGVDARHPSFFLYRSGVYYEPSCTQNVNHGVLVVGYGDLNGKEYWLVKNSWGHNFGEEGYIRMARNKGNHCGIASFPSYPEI

Data set [1] in a line: Half life in C57BL/6 mouse at 10 mg/kg, po by LC-MS/MS analysis. The format is ADME, organism-based. The settings on record: in vivo. The method, boiled down: (§1)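 Male C57BL/6 mice (n = 3) were dosed with a single IV dose of 2 mg/kg or an IP or PO dose of 10 mg/kg. Vehicle: 0.5% Methocel and 0.1% Tween-80 in citrate buffer, pH 3. Blood was drawn by eye puncture at several time points and analysed by LC-MS/MS. Parameters came from noncompartmental analysis of individual animals and are reported as means.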

For data set [2], the target named is Epidermal growth factor receptor (Homo sapiens, UniProt P00533). Description: Inhibition of EGFR (unknown origin) up to 10 uM using biotin-labelled peptide as substrate preincubated for 2 hrs followed by substrate addition and measured after 30 mins by HTRF FRET assay. The method, boiled down:
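EGFR WT was used at 0.1 nM final in 50 mM HEPES pH 7.0, 0.02% NaN3, 0.01% BSA, 0.1 mM orthovanadate, 10 mM MgCl2, 2.5 mM DTT, 6.25 nM SEB. It was preincubated with compound for 2 h. Biotin-peptide (1.4 μM) and ATP (20 μM) were then added for 30 min at RT. Read-out was HTRF/TR-FRET (Ex 320, Em 615/665 nm) with a sigmoidal curve fit.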

Data set [3] relates to Mus musculus. As to the kind of experiment: In vivo inhibition of CatC in po dosed C57BL/6 mouse blood assessed as reduction in neutrophil elastase activation administered twice daily for 6 days using methoxysuccinyl-Ala-Ala-Pro-Val-AMC as substrate measured up to 90 mins by fluorescence assay. The format is functional, organism-based. Put shortly: (§2)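 C57BL/6 mice (20−25 g; n = 10 per group) received oral doses twice daily at 6.7, 20 or 60 mg/kg for 6 days. The vehicle group got 0.5% Methocel and 0.1% Tween-80 in 100 mM citrate buffer, pH 3. Blood was drawn by eye puncture 14 h after the last dose. Bone marrow was flushed from femurs and tibias with ice-cold RPMI 1640. Cells were lysed in 50 mM Tris pH 7.4, 750 mM NaCl, 1% Triton X-100, sonicated on ice and stored at −80 °C. Lysates were diluted by protein content, with blood diluted 5-fold more than marrow. Kinetics were followed for up to 90 min. Results are % of the vehicle mean.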

The nature of data set [4]: AUC infinity in C57BL/6 mouse at 10 mg/kg, ip by LC-MS/MS analysis. Particulars: in vivo. The format is ADME, organism-based. More on the design: dose 10 mg/kg, route intraperitoneal, time infinity. Put shortly: as §1
For another data set, the target named is T1, Cytochrome P450 1A2 (Homo sapiens, UniProt P05177).
T1 sequence (P05177 whole entry): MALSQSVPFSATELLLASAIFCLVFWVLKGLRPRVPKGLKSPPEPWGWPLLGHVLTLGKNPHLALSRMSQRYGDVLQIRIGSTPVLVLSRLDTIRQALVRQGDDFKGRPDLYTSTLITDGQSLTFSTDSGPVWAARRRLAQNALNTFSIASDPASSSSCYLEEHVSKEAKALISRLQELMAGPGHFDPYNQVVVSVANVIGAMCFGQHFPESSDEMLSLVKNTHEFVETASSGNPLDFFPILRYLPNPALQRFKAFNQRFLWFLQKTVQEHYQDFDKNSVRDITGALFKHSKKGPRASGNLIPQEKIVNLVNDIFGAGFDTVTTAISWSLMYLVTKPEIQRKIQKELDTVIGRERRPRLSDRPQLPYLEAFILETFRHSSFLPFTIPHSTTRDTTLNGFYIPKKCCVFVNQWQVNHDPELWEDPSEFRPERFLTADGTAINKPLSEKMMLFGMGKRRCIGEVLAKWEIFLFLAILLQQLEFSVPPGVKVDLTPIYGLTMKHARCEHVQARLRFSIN
As to the kind of experiment: Inhibition of CYP1A2 (unknown origin). The format is ADME. The method, boiled down:
(§3)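 Tested against recombinant human cytochrome P450 isoforms 1A2, 2D6, 3A4, 2C9 and 2C19.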

A short description of data set [5]: Intrinsic clearance in mouse liver microsomes assessed per mg protein measured after 60 mins in presence of NADPH by LC-MS/MS analysis. The format is ADME, Microsome. Particulars: read-out: CLH.
A further data set concerns the target Cytochrome P450 2C9 (Homo sapiens, UniProt P11712). As to the kind of experiment: Inhibition of CYP2C9 (unknown origin). The format is ADME. The method, boiled down:
as §3

Data set [6] concerns Mus musculus. Description: In vivo inhibition of CatC in po dosed C57BL/6 mouse bone marrow assessed as reduction in neutrophil elastase activation administered twice daily for 6 days using methoxysuccinyl-Ala-Ala-Pro-Val-AMC as substrate measured up to 90 mins by fluorescence assay. The format is functional, organism-based. The method, boiled down:
as §2

The nature of data set [7]: Tmax in C57BL/6 mouse at 10 mg/kg, ip by LC-MS/MS analysis. The settings on record: in vivo. The format is ADME, organism-based. Put shortly:
as §1

Data set [8] has as its system Mus musculus. Description: In vivo inhibition of CatC in po dosed C57BL/6 mouse blood administered twice daily for 6 days using Gly-Phe-AFC as substrate measured up to 90 mins by fluorescence assay. The format is functional, organism-based. The method, boiled down: as §2
Data set [9] in a line: Bioavailability in C57BL/6 mouse at 10 mg/kg, ip by LC-MS/MS analysis. The format is ADME, organism-based. The settings on record: in vivo. Put shortly:
as §1

Data set [10] relates to Mus musculus. As to the kind of experiment: In vivo inhibition of CatC in po dosed C57BL/6 mouse blood assessed as reduction in proteinase 3 activation administered twice daily for 6 days using aminobenzoyl-Val-Ala-Asp-Cys-Ala-Asp-Gln-ethylenediamine 2,4-dinitrophenyl as substrate measured up to 90 mins by fluorescence assay. The format is functional, organism-based. The method, boiled down: as §2

Data set [11] can be described thus: Toxicity in C57BL/6 mouse assessed as effect on WBC level at 60 mg/kg, po administered twice daily for 6 days. The format is organism-based. The settings on record: in vivo, 144 h.
The target of another data set is Cytochrome P450 3A4 (Homo sapiens, UniProt P08684). As to the kind of experiment: Inhibition of CYP3A4 (unknown origin). The format is ADME. Put shortly: as §3
Cytochrome P450 3A4, sequence (P08684 whole entry): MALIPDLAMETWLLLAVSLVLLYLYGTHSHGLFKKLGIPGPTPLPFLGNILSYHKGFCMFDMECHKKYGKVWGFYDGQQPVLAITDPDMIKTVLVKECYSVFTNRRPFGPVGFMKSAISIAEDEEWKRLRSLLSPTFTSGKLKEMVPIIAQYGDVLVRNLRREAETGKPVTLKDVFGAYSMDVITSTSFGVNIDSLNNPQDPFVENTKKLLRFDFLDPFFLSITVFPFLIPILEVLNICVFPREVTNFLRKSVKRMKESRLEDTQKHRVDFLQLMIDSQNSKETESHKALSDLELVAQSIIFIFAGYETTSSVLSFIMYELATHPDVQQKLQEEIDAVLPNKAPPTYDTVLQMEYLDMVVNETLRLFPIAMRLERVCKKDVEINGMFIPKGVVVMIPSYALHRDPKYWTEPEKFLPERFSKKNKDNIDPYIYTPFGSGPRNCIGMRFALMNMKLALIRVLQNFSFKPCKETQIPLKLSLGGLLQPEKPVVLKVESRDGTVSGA
Data set [12] is described as follows: Cmax in C57BL/6 mouse at 10 mg/kg, po by LC-MS/MS analysis. The format is ADME, organism-based. Further details: dose 10 mg/kg, route oral. The settings on record: in vivo. Put shortly: as §1
Data set [13] can be described thus: Cmax in C57BL/6 mouse at 10 mg/kg, ip by LC-MS/MS analysis. The format is ADME, organism-based. Further details: dose 10 mg/kg, route intraperitoneal. The settings on record: in vivo. The method, boiled down: as §1
Data set [14] deals with Mus musculus. Description: In vivo inhibition of CatC in C57BL/6 mouse blood at 20 mg/kg, po single dose using Gly-Phe-AFC as substrate measured 8 hrs post dose for up to 90 mins by fluorescence assay relative to control. The settings on record: C57BL/6, Blood.
In data set [15] the test system is Mus musculus. Description: In vivo inhibition of CatC in po dosed C57BL/6 mouse bone marrow administered twice daily for 6 days using Gly-Phe-AFC as substrate measured up to 90 mins by fluorescence assay. The format is functional, organism-based. Put shortly: as §2
Data set [16] can be described thus: Drug uptake in C57BL/6 mouse kidney at 10 mg/kg, po by LC-MS/MS analysis. The format is ADME, organism-based. Particulars: in vivo.

Cytochrome P450 2C9, sequence (P11712 whole entry): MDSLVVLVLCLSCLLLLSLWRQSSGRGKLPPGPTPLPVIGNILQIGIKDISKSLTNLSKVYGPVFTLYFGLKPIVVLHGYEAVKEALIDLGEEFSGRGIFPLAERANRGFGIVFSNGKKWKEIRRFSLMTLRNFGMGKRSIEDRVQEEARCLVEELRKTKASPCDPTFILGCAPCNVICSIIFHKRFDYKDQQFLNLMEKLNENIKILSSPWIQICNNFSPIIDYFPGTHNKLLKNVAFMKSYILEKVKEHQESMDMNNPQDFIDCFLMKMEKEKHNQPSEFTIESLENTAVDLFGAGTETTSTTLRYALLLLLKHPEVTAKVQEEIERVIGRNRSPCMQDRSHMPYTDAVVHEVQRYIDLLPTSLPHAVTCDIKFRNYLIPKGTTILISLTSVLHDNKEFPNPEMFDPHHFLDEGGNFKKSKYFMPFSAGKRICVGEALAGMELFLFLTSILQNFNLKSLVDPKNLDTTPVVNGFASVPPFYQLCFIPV
Epidermal growth factor receptor, sequence (P00533 whole entry): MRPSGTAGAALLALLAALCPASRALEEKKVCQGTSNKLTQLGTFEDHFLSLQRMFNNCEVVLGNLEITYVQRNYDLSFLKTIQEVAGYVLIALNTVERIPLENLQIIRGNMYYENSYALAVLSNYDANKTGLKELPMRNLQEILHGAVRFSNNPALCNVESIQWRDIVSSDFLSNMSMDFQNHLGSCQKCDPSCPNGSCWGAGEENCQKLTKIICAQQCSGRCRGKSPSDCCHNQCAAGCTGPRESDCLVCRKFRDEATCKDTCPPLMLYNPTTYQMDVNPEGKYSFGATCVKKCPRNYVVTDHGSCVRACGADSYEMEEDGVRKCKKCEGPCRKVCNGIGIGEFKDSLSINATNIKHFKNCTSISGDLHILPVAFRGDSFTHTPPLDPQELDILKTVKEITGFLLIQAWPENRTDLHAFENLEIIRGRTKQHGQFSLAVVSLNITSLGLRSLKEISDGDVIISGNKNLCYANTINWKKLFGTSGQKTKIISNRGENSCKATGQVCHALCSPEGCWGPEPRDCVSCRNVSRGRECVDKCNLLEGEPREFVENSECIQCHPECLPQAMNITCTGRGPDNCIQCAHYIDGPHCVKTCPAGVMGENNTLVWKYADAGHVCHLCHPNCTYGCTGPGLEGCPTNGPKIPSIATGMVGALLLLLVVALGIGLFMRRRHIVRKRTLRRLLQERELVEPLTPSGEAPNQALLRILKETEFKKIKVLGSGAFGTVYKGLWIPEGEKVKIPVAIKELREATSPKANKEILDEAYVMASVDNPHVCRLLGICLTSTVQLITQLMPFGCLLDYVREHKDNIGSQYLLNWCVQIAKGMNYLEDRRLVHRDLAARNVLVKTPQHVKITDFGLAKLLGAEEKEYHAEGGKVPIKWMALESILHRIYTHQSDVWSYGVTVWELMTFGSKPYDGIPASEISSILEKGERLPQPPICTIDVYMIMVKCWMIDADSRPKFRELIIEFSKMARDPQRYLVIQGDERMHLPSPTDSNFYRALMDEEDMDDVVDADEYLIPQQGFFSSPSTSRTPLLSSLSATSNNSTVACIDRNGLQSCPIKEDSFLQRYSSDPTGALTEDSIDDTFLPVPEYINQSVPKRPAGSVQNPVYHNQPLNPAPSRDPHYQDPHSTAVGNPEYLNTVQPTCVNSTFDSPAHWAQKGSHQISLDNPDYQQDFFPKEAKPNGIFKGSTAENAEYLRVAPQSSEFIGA

For `C=CC(=O)Nc1cc(Oc2nc(Nc3ccc(N4CCN(C)CC4)cc3OC)ccc2N2CCCCC2)ccc1C`, the IC50 at Cathepsin S, at Cytochrome P450 1A2, on Cytochrome P450 2C9 and on Cytochrome P450 3A4 was more than 10 µM throughout. For the same compound, the half-life in data set [1] is 3.06 h. Also, the inhibition result in data set [2] is “inactive”. Further, the inhibition entry in the data set with Mus musculus [3], in the data set on Mus musculus [6], in the data set with Mus musculus [8], with Mus musculus [10] and in the data set with Mus musculus [15] was “Dose-dependent effect” in each case. The compound further displayed an AUC(0-inf) in data set [4] of 1240 ng·h/mL. Moreover, the microsomal CLint in [5] worked out at 10.8 µL/min/mg. For the same compound, the Tmax in data set [7] worked out at 0 h. The compound further yielded a bioavailability in data set [9] of 20.3%. In data set [11], the Activity entry was “Non-Toxic”. For the same compound, the Cmax came out at 184 ng/mL in data set [12] and 766 ng/mL in data set [13]. Besides, 20 mg/kg produced 80% inhibition in vivo with Mus musculus [14]. In addition, the Drug uptake entry in data set [16] is “Active”.
